Published values from different studies.
Compare with care: the assays were run in different laboratories.
Target: Tyrosine-protein kinase Fes/Fps (FES, Homo sapiens, UniProt P07332)

| SMILES | test | conditions | remaining binding [%] |
| --- | --- | --- | --- |
| CN(C)C(=O)Cn1cc(-c2nc([C@@](C)(c3ccc(-c4cnc(N)nc4)cc3)C3CC3)no2)cn1 | cell-free assay, competition with immobilised ligand | 1 µM | 100 |
| C[C@H]1CCN(c2nccc(-c3cnn4ncccc34)n2)C1 | binding | 1 µM | 100 |
| C[C@@H](c1ccc(-n2cnc3c(N)ncnc32)cc1)N1CCc2nn(C)c(Cc3ccccc3)c2C1=O | binding, competition with immobilised ligand | 0.1 µM | 89 |
| O=C(c1ccc(Nc2ncc(Cl)c(-c3ccc(Cl)s3)n2)cc1)N1CCC(N2CCCC2)CC1 | binding, competition with immobilised ligand | 1 µM | 59 |
| CN([C@@H]1CCc2c(CC(=O)O)c3ccccc3n2C1)S(=O)(=O)c1ccc(F)cc1 | cell-free assay, competition with immobilised ligand | 1 µM | 79 |
| CC1CCCN1c1nccc(-c2cnn3ncccc23)n1 (stereo not shown) | binding | 1 µM | 100 |
| O=C(NCCCN1CCOCC1)c1ccc(Nc2nccc(-c3cc4ccccc4s3)n2)cc1 | binding, competition with immobilised ligand | 1 µM | 85 |
| N[C@H]1CCN(c2nccc(-c3cnn4ncccc34)n2)C1 | binding | 1 µM | 100 |
| Cc1c[nH]c2nccc(Oc3c(F)cc(Nc4cc(Cl)nc(N)n4)cc3F)c12 | cell-free assay, competition with immobilised ligand | 0.1 µM | 100 |
| Cc1cnc(Nc2ccc(C(=O)N3CCC(N4CCCC4)CC3)cc2)nc1-c1cc2ccccc2s1 | binding, competition with immobilised ligand | 1 µM | 52 |
| CCS(=O)(=O)c1cc2cc(C[C@@](O)(CC(C)(C)c3ccc(F)cc3C(N)=O)C(F)(F)F)[nH]c2cn1 | cell-free assay, competition with immobilised ligand | 1 µM | 100 |
| FC(F)(F)Oc1cccc(-c2cnc3ccc(-c4ccncc4)nn23)c1 | cell-free assay, competition with immobilised ligand | 5 µM | 84 |
| CS(=O)(=O)N1CCCC(NC(=O)[C@H](CCC2CCCCC2)NC(=O)c2ccc(CNc3ncnc4c3nnn4-c3ccccc3)cc2)C1 (stereo partly shown) | cell-free assay, competition with immobilised ligand | 0.1 µM | 87 |
| c1cnn2ncc(-c3ccnc(N4CCC45COC5)n3)c2c1 | binding | 1 µM | 95 |
| O=C(Nc1c[nH]nc1C(=O)NC1CCNCC1)c1cc(F)cc(F)c1 | binding, competition with immobilised ligand | 1 µM | 100 |
| c1cncc(-c2cccc(Nc3nccc(NC4CCCCC4)n3)c2)c1 | binding, competition with immobilised ligand | 10 µM | 80 |
| CN(C)c1ncc(F)c(-c2cnn3ncccc23)n1 | binding | 1 µM | 87 |
| Cc1nccc(COC(=O)N2C[C@@H]3[C@@H](CNC(=O)c4ccc5[nH]nnc5c4)[C@@H]3C2)n1 | cell-free assay, competition with immobilised ligand | 1 µM | 99 |
| COc1ccnn2ncc(-c3ccnc(N(C)C)n3)c12 | binding | 1 µM | 75 |
| C=CC(=O)N1CCC(C(=O)NCC(=O)N2CCN(c3nc(-c4cnc(N)nc4C(F)F)nc(N4CCOCC4)n3)CC2)CC1 | binding, competition with immobilised ligand | 1 µM | 100 |
| Cn1nc(C(=O)NCc2ccc(C(=O)O)cc2)cc1-c1ccc2[nH]ccc2c1 | cell-free assay, competition with immobilised ligand | 0.1 µM | 95 |
| COc1cnc(Nc2cccc(S(N)(=O)=O)c2)nc1N1CCN(c2ccccc2)C(=O)C1 | binding, competition with immobilised ligand | 1 µM | 100 |
